Bioassay records from PubChem.
V-ATPase pH: yeast V-ATPase proton transport regulation by pHLuorin; S. cerevisiae, pHLuorin cytosolic pH fluorescence; actives 0.37% (n = 350,000); response, % at 10 µM; in the data active = response mostly above about 7.3%, no sharp cut-off; inactive = mostly below about 5.4%; note: actives read high
Hep lipid drop: hepatic lipid droplet formation modulation. actives 0.4% (n = 240,000). AML12 mouse hepatocytes, oleate lipid droplets, BODIPY imaging. inhibition, % at 6.5 µM;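 active = lipid droplet intensity inhibited by at least 50%, with more than 500 cells counted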
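Test system: AML12 mouse liver cells; schedule: overnight exposure; technique: high-content imaging of BODIPY-stained droplets and DAPI nuclei; read-out: % inhibition of corrected integrated BODIPY droplet signal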
aDG glyco act: alpha-DG glycosylation activation | activation, % at 10 µM | actives 0.22% (n = 360,000) | Pro5-aDG cells, alpha-DG glycosylation AlphaScreen (IIH6); 0% Pro5, 100% B10-LARGE cell signal;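 active = activation of at least 8% versus controls, or a plate z-score of at least 8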;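 note: Pro5 are CHO cells carrying HIG-tagged alpha-DG that lacks glycosylation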
MPTP inh: blocks calcium-induced mitochondrial swelling | isolated mouse mitochondria, Ca2+ swelling absorbance, 30 min | inhibition, % at 10 µM | actives 1.4% (n = 360,000) | AID 602449;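 active = inhibition of 50% or more, scaled per plate between neutral and stimulator controls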;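 note: 0% = DMSO wells given calcium and 100% = 1 mM EGTA wells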
ADAM17 inh: ADAM17 inhibition, QFRET primary screen. P78536. recombinant ADAM17, EDANS/DABCYL FRET peptide cleavage. inhibition, % at 6.95 µM. actives 0.83% (n = 370,000);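 active = inhibition above the mean of compounds lying between control limits plus 3 SD, set per campaign, cut at about 8.5% in these data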;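 note: 0% = DMSO-only wells as the low control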
ADAM10 inh: inhibitors of human ADAM10; O14672; recombinant ADAM10, EDANS/DABCYL FRET peptide cleavage, 3 h; inhibition, % at 7 µM; actives 0.62% (n = 370,000);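 active = inhibition above a per-campaign cutoff equal to the mean of compounds falling between control-based bounds plus 3 SD, cut at about 20% in these data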;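 note: 0% = DMSO wells while the 100% control is not disclosed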
Target sequence (O14672 214-748 limits assumed): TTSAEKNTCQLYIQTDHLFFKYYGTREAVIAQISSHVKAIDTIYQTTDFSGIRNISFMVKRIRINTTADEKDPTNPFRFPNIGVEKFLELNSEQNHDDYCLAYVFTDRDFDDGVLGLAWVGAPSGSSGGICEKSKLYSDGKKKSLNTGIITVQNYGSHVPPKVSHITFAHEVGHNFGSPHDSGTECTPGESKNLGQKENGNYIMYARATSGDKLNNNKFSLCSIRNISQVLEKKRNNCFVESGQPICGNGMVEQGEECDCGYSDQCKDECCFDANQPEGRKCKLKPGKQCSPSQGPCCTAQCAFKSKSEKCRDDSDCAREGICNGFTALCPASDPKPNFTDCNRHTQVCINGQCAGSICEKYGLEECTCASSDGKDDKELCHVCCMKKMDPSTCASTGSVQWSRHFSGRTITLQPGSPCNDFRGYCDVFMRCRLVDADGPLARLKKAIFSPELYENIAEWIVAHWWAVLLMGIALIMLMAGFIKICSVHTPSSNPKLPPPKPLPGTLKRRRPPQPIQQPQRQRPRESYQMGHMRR
MPTP counter: membrane potential counter-screen of mitochondrial pore inhibitors | shares compounds with MPTP inh | isolated mitochondria, Rhodamine 123 fluorescence | inhibition, % at 10 µM | actives 78% (n = 5,000) | AID 624504; in the data active = inhibition above about 22%;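 note: 0% = DMSO vehicle and 100% = positive control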
MPTP swell DR: dose response confirmation of mitochondrial permeability transition pore inhibitors. actives 58% (n = 780). shares compounds with MPTP inh. IC50, µM. isolated mitochondria swelling, absorbance; in the data active = IC50 below about 20 µM
MPTP counter DR: active in counter-screen for permeability transition pore inhibitors; isolated mitochondria counterscreen, fluorescence read-out; actives 49% (n = 780); AID 651564; shares compounds with MPTP inh; IC50, µM; in the data active = IC50 below about 80 µM
Active calls of the source: *; i = inactive; . = no result shown. In the library only some 3.1% were active in any assay of this set; here they are far more common.

SMILES	V-ATPase pH	Hep lipid drop	aDG glyco act	MPTP inh	ADAM17 inh	ADAM10 inh	MPTP counter	others
COc1cccc(-c2ccc(CC[C@H]3O[C@H]4CC[C@@H](CO)O[C@H]4C[C@H]3NC(=O)c3cnccn3)cc2)c1	.	.	.	.	5	13	.
O=C(CSc1nnnn1C1CC2CCC1C2)Nc1ccnc2ccccc12 (stereo unspecified)	3	-10	7.4*	98*	-1	1	101*
COc1ccc(-c2noc(-c3ccccc3C(=O)Nc3cccnc3)n2)cc1	-1	28	0	0	-1	5	.
S=C(NCCCc1ccccc1)Nc1ccccc1Cl	-1	12	0	86*	4	13	100*
O=C(Cc1c[nH]c2ccccc12)Nc1ccc(Nc2cccnc2)c(-c2ccc(-c3ccccc3)cc2F)c1	.	.	.	.	-65	-137	.
C#Cc1cccc(OCC(C)CN2CCC(C(O)(c3ccccc3)c3ccccc3)CC2)c1 (stereo unspecified)	.	.	.	.	8	15	.
CCOC(=O)C1(CCOC)CCN(Cc2ccncc2)CC1	1	-2	0	0	-1	-8	.
O=C(NC1=NC2(C=C3CCCCC3n3c(=O)n(-c4ccccc4)c(=O)n32)CN1CC1CC1)c1ccccc1 (stereo unspecified)	.	.	.	.	0	7	.
CCN(CC)S(=O)(=O)c1ccc(Oc2ccc(S(=O)(=O)N(CC)CC)cc2)cc1	-1	-6	2	97*	-3	-5	89*
CCCCn1c(/N=C/c2ccc3c(c2)OCO3)nc2ccccc21	2	14	0	-1	-6	1	.
CCOC(=O)C1(CCOc2ccccc2)CCN(Cc2cccs2)CC1	-3	-11	0	52*	-3	-9	8	MPTP swell DR=17*;MPTP counter DR=48*
CC(C)Cc1ccc(C(C)C(=O)Nc2cccnc2)cc1 (stereo unspecified)	4	8	2	85*	-2	-6	79*
CCC(CC)C(=O)Nc1cccc(S(=O)(=O)c2cccc(NC(=O)C(CC)CC)c2)c1	-5	16	0	58*	-1	1	36*
O=C(N/N=C\c1cc(Br)ccc1O)c1ccc(S(=O)(=O)N2CCCCC2)cc1	3	-3	1	66*	-3	-9	53*
COC(=O)C1CN(Cc2cn(Cc3ccccc3)nn2)CCS(=O)(=O)N1Cc1ccccc1 (stereo unspecified)	.	.	.	.	-3	-2	.
CN(C)CCCN(C(=O)c1ccc(S(=O)(=O)N2CCc3ccccc3C2)cc1)c1nc2c(F)cc(F)cc2s1	-5	.	0	91*	.	.	-9
O=C(C1CC1)N1CCC(c2nc(-c3ccc(S(=O)(=O)NCC4CCCO4)cc3)no2)CC1 (stereo unspecified)	.	-26	1	66*	-3	14	16	MPTP swell DR=i;MPTP counter DR=46*
Cn1cccc1C=NNC(=O)c1cc(-c2ccc(Cl)cc2)n[nH]1	.	.	.	.	-1	-5	.
N#Cc1c(NC(=S)NC(=O)c2ccccc2)sc2c1CCC2	-2	12	0	58*	-1	-3	37*
S=C(Nc1ccc2nsnc2c1)NC1CCCCC1	11	-8	4	8	-14	-54	.
COc1ccc(C(=O)OCCCN(C)C2CN(Cc3cn(Cc4ccccc4F)nn3)S(=O)(=O)C2)cc1OC (stereo unspecified)	.	.	.	.	0	3	.
CCOC(=O)c1c(/N=C/c2cccc(C)c2O)sc2c1CCN(C)C2	-1	-6	0	71*	.	.	-16
Cc1nn(CCC(=O)NNC(=O)Nc2ccccc2)c(C)c1[N+](=O)[O-]	.	.	.	.	1	-3	.
CSc1cccc(NC(=O)Nc2ccc(Cl)cc2)c1	0	.	2	88*	-1	-3	104*
NS(=O)(=O)c1ccc(CCNCc2cc(Br)ccc2OCc2ccccc2)cc1	-1	-90	4	66*	0	4	52*
SMILES	V-ATPase pH	Hep lipid drop	aDG glyco act	MPTP inh	ADAM17 inh	ADAM10 inh	MPTP counter	others
COC(=O)[C@]12C[C@H](CC(=O)NCC34CC5CC(CC(C5)C3)C4)C(=O)N(Cc3ccc(Cl)cc3Cl)C1=C[C@H](C(C)C)O[C@@H]2C1CC1	.	.	.	.	4	4	.
CC(C)N(Cc1cn(Cc2ccccc2)nn1)S(=O)(=O)c1ccccc1Br	.	.	.	.	-1	5	.
Cc1[nH]c(C(=O)N/N=C/c2ccc(C(=O)O)cc2)c(C)c1C(=O)N/N=C/c1ccc(C(=O)O)cc1	-2	-3	0	2	7	6	.
Cc1c(C(=O)Nc2nnc(C(F)(F)F)s2)oc2ccccc12	2	.	0	67*	3	6	9	MPTP swell DR=6.5*;MPTP counter DR=<2.5*
CN(C)Cc1ccccc1Sc1ccccc1Br	1	16	0	0	5	2	.
O=C(CSc1nnc(-c2ccccc2F)n1-c1ccccc1)c1ccc2ccccc2c1	.	.	.	.	-5	-30	.
Cn1c(SCc2cccnc2)nc2c(c1=O)SCC2	-2	2	0	0	-2	-5	.
Cc1nc(Nc2ncc3c(n2)CC(C)(C)CC3=O)nc2ccccc12	4	.	0	2	-4	-4	.
Cc1cccc(CNC(=O)NC2CCCCN(Cc3cccc(Cl)c3)C2=O)c1 (stereo unspecified)	.	.	.	.	2	-4	.
O=C(Nc1cc(S(=O)(=O)Nc2ccccc2Cl)ccc1O)c1ccc(F)cc1F	-3	.	0	59*	0	1	68*
O=Cc1nc(Nc2cc(F)cc(F)c2)nc(NC2CCCC2)n1	.	.	.	.	3	9	.
COc1ccccc1N1CCN(C(=O)C2CCN(S(=O)(=O)c3ccc4c(c3)CC(C)N4C(C)=O)CC2)CC1 (stereo unspecified)	0	-5	0	0	5	-7	.
Cc1ccc(S(=O)(=O)NC2c3cccc4cccc(c34)C2Sc2n[nH]c(N)n2)cc1 (stereo unspecified)	3	-2	0	0	4	-1	.
FC(F)(F)c1cccc(NC(=S)NCc2ccccn2)c1	-2	7	0	8	1	8	.
CCCCc1c(Cc2ccccc2)ncn1CCc1ccccc1OC	.	.	1	85*	3	1	114*
O=C(c1cccc(S(=O)(=O)N2CCOCC2)c1)N1CCN(c2ccccc2)CC1	0	.	0	0	-4	-18	.
COC(=O)[C@@]12CCCCC3=C1N(CCC3)C(=O)[C@H]2CC(=O)NCCCN1CCCC1=O	.	.	.	.	-1	-6	.
Cc1ccc(/C=C/C(=O)Nc2ccc([N+](=O)[O-])cc2)o1	-3	.	0	89*	5	14	75*
Cc1nc(SCc2nc3cc(Cl)c(F)cc3[nH]2)c2oc3ccccc3c2n1	2	.	1	63*	-5	-16	80*
Cc1ccc(O)c(-c2cc3ccccc3[nH]2)c1	-2	-35	0	53*	-79	-294	49*
CCOC(=O)[C@@]12CCCC=C1N(CCc1ccc(Cl)cc1)C(=O)[C@H]2CC(=O)NCc1ccc(OC)c(OC)c1	.	.	.	.	-1	3	.
